Experimental data as given in ChEMBL document CHEMBL1133607, “Nonpeptide analogues of dynorphin A(1-8): design, synthesis, and pharmacological evaluation of kappa-selective agonists” (J Med Chem, 2000).

The compounds below were run against Mu-type opioid receptor (Rattus norvegicus, UniProt P33535) (assay: Displacement of [3H]diprenorphine from opioid receptor mu 1 on crude membrane fractions obtained from whole rat brain (minus cerebellum)).
Format: tissue-based
Summary of the method: (§1)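 Rat whole-brain (minus cerebellum) crude membranes, 1 mg protein/tube, in 50 mM Tris-HCl pH 7.4 with aprotinin, leupeptin and bacitracin. […] U50,488 and DADLE (300 nM each) saturate κ and δ sites; 1 µM DAMGO defines nonspecific binding. Compounds tested at 10^-11 to 10^-5 M. Ki values are the mean of three experiments in duplicate.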

Chain of Mu-type opioid receptor (P33535 whole entry): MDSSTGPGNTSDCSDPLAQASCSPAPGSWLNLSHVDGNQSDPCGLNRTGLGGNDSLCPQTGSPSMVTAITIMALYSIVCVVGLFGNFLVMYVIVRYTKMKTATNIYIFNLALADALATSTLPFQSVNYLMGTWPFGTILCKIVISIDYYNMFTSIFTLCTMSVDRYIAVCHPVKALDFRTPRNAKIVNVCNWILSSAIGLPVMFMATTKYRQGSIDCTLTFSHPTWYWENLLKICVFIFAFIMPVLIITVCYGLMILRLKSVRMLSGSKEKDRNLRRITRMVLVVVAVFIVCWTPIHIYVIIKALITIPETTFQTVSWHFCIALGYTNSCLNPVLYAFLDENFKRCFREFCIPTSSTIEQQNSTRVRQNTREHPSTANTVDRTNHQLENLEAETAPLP

`CC(C)CC(NC(=O)CNC(=O)[C@]1(c2ccccc2)CC1CN1CC[C@@]2(C)c3cc(O)ccc3CC1C2C)C(=O)NCCCCN` (some centres not stated) and `CC(C)CC(NC(=O)CNC(=O)[C@]1(c2ccccc2)CC1CN1CC[C@@]2(C)c3cc(O)ccc3CC1C2C)C(=O)NCCCN` (some centres not stated) are within 1.5-fold of each other in Ki: 13200 nM for the first, 16100 nM for the second.

Going from `CC(C)CC(NC(=O)[C@]1(c2ccccc2)CC1CN1CC[C@@]2(C)c3cc(O)ccc3CC1C2C)C(=O)NCCCN` (some centres not stated) to `CC(C)CC(NC(=O)[C@]1(c2ccccc2)CC1CN1CC[C@@]2(C)c3cc(O)ccc3CC1C2C)C(=O)NCCCN=C(N)N` (some centres not stated), the Ki falls from 4220 nM to 2430 nM (1.7-fold). The second binds more tightly here.

`CCC(=N)NCCCCNC(=O)C(CC(C)C)NC(=O)CNC(=O)[C@]1(c2ccccc2)CC1CN1CC[C@@]2(C)c3cc(O)ccc3CC1C2C` (some centres not stated) and `CCCC(=N)NCCCCCNC(=O)C(CC(C)C)NC(=O)CNC(=O)[C@]1(c2ccccc2)CC1CN1CC[C@@]2(C)c3cc(O)ccc3CC1C2C` (some centres not stated) are within 1.5-fold of each other in Ki: 7480 nM for the first, 7190 nM for the second.

`CCCC(=N)NCCCCNC(=O)C(CC(C)C)NC(=O)[C@]1(c2ccccc2)CC1CN1CC[C@@]2(C)c3cc(O)ccc3CC1C2C` (some centres not stated) and `CCC(=N)NCCCCCCNC(=O)C(CC(C)C)NC(=O)[C@]1(c2ccccc2)CC1CN1CC[C@@]2(C)c3cc(O)ccc3CC1C2C` (some centres not stated) are within 1.5-fold of each other in Ki: 2280 nM for the first, 2940 nM for the second.

First: CC(C)CC(NC(=O)CNC(=O)[C@]1(c2ccccc2)CC1CN1CC[C@@]2(C)c3cc(O)ccc3CC1C2C)C(=O)NCCCCN=C(N)N (some centres not stated)
Second: CC(C)CC(NC(=O)[C@]1(c2ccccc2)CC1CN1CC[C@@]2(C)c3cc(O)ccc3CC1C2C)C(=O)NCCCCN=C(N)N (some centres not stated)
The Ki of the first is 2.1-fold higher: 6160 nM for the first, 2950 nM for the second.

What follows are compounds tested against Kappa-type opioid receptor (Cavia porcellus, UniProt P41144) (assay: Displacement of [3H]-U-69,593 from Opioid receptor kappa 1 in guinea pig cerebellar.).
Chain of Kappa-type opioid receptor (P41144 whole entry): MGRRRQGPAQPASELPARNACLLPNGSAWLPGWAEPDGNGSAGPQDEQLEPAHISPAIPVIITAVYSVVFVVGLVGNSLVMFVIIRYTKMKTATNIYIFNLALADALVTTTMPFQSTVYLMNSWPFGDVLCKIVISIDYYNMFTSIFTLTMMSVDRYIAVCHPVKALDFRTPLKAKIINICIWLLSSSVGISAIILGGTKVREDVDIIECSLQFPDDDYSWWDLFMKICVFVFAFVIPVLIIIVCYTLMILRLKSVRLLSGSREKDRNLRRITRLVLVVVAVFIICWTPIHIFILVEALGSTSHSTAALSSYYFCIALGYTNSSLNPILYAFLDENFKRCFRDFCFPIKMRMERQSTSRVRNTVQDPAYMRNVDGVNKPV

`CC(C)CC(NC(=O)CNC(=O)[C@]1(c2ccccc2)CC1CN1CC[C@@]2(C)c3cc(O)ccc3CC1C2C)C(=O)NCCCCN` (some centres not stated) and `CC(C)CC(NC(=O)CNC(=O)[C@]1(c2ccccc2)CC1CN1CC[C@@]2(C)c3cc(O)ccc3CC1C2C)C(=O)NCCCN` (some centres not stated) are within 1.5-fold of each other in Ki: 270 nM for the first, 282 nM for the second.

`CC(C)CC(NC(=O)[C@]1(c2ccccc2)CC1CN1CC[C@@]2(C)c3cc(O)ccc3CC1C2C)C(=O)NCCCN` (some centres not stated) and `CC(C)CC(NC(=O)[C@]1(c2ccccc2)CC1CN1CC[C@@]2(C)c3cc(O)ccc3CC1C2C)C(=O)NCCCN=C(N)N` (some centres not stated) are within 1.5-fold of each other in Ki: 367 nM for the first, 280 nM for the second.

Compared with `CCC(=N)NCCCCNC(=O)C(CC(C)C)NC(=O)CNC(=O)[C@]1(c2ccccc2)CC1CN1CC[C@@]2(C)c3cc(O)ccc3CC1C2C` (some centres not stated), `CCCC(=N)NCCCCCNC(=O)C(CC(C)C)NC(=O)CNC(=O)[C@]1(c2ccccc2)CC1CN1CC[C@@]2(C)c3cc(O)ccc3CC1C2C` (some centres not stated) is 2.7-fold lower in Ki: 176 nM for the first, 65.3 nM for the second. The second binds more tightly here.

First: CCCC(=N)NCCCCNC(=O)C(CC(C)C)NC(=O)[C@]1(c2ccccc2)CC1CN1CC[C@@]2(C)c3cc(O)ccc3CC1C2C (some centres not stated)
Second: CCC(=N)NCCCCCCNC(=O)C(CC(C)C)NC(=O)[C@]1(c2ccccc2)CC1CN1CC[C@@]2(C)c3cc(O)ccc3CC1C2C (some centres not stated)
The Ki of the first is 1.8-fold higher: 203 nM for the first, 116 nM for the second.

Going from `CC(C)CC(NC(=O)CNC(=O)[C@]1(c2ccccc2)CC1CN1CC[C@@]2(C)c3cc(O)ccc3CC1C2C)C(=O)NCCCCN=C(N)N` (some centres not stated) to `CC(C)CC(NC(=O)[C@]1(c2ccccc2)CC1CN1CC[C@@]2(C)c3cc(O)ccc3CC1C2C)C(=O)NCCCCN=C(N)N` (some centres not stated), the Ki rises from 67.2 nM to 250 nM (3.7-fold).

The compounds below were run against Opioid receptors; mu & kappa (UniProt P41145+P35372) (assay: Ratio of affinity towards mu and kappa opioid receptors).
Chain of Opioid receptors; mu & kappa (P35372 whole entry, looked up): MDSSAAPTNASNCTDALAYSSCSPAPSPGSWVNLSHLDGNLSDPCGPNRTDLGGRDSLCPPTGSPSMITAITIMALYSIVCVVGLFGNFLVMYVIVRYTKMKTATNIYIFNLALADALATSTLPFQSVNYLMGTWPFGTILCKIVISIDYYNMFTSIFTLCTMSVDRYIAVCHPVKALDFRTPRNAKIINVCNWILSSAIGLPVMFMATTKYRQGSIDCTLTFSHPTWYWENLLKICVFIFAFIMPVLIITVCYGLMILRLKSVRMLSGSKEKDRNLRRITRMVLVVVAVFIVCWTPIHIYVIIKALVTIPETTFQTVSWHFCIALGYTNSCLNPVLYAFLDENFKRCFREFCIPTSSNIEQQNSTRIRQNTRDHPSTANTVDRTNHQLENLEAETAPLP
Chain of Opioid receptors; mu & kappa (P41145 whole entry, looked up): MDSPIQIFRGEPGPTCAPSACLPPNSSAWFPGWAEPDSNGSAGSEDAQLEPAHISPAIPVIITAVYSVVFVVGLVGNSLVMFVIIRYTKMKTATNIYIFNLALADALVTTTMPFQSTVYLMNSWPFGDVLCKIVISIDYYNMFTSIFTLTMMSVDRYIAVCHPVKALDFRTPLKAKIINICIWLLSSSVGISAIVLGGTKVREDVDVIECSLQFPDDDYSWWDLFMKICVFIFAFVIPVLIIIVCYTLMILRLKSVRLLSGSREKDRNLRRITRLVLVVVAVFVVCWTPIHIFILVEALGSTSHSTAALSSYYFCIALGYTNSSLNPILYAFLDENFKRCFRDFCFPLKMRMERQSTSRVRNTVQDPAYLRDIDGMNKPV
Format: protein assay

Compared with `CC(C)CC(NC(=O)CNC(=O)[C@]1(c2ccccc2)CC1CN1CC[C@@]2(C)c3cc(O)ccc3CC1C2C)C(=O)NCCCCN` (some centres not stated), `CC(C)CC(NC(=O)CNC(=O)[C@]1(c2ccccc2)CC1CN1CC[C@@]2(C)c3cc(O)ccc3CC1C2C)C(=O)NCCCN` (some centres not stated) is higher in Selectivity ratio: 49.1 for the first, 57 for the second.

First: CC(C)CC(NC(=O)[C@]1(c2ccccc2)CC1CN1CC[C@@]2(C)c3cc(O)ccc3CC1C2C)C(=O)NCCCN (some centres not stated)
Second: CC(C)CC(NC(=O)[C@]1(c2ccccc2)CC1CN1CC[C@@]2(C)c3cc(O)ccc3CC1C2C)C(=O)NCCCN=C(N)N (some centres not stated)
The Selectivity ratio of the first is higher: 11.5 for the first, 8.7 for the second.

Compared with `CCC(=N)NCCCCNC(=O)C(CC(C)C)NC(=O)CNC(=O)[C@]1(c2ccccc2)CC1CN1CC[C@@]2(C)c3cc(O)ccc3CC1C2C` (some centres not stated), `CCCC(=N)NCCCCCNC(=O)C(CC(C)C)NC(=O)CNC(=O)[C@]1(c2ccccc2)CC1CN1CC[C@@]2(C)c3cc(O)ccc3CC1C2C` (some centres not stated) is higher in Selectivity ratio: 42.6 for the first, 110 for the second.

First: CCCC(=N)NCCCCNC(=O)C(CC(C)C)NC(=O)[C@]1(c2ccccc2)CC1CN1CC[C@@]2(C)c3cc(O)ccc3CC1C2C (some centres not stated)
Second: CCC(=N)NCCCCCCNC(=O)C(CC(C)C)NC(=O)[C@]1(c2ccccc2)CC1CN1CC[C@@]2(C)c3cc(O)ccc3CC1C2C (some centres not stated)
The Selectivity ratio of the first is lower: 11.2 for the first, 25.3 for the second.

Compared with `CC(C)CC(NC(=O)CNC(=O)[C@]1(c2ccccc2)CC1CN1CC[C@@]2(C)c3cc(O)ccc3CC1C2C)C(=O)NCCCCN=C(N)N` (some centres not stated), `CC(C)CC(NC(=O)[C@]1(c2ccccc2)CC1CN1CC[C@@]2(C)c3cc(O)ccc3CC1C2C)C(=O)NCCCCN=C(N)N` (some centres not stated) is lower in Selectivity ratio: 91.7 for the first, 11.8 for the second.

The compounds below were run against Delta-type opioid receptor (Rattus norvegicus, UniProt P33533) (assay: Displacement of [3H]diprenorphine opioid receptor delta 1 on crude membrane fractions obtained from the whole rat brain (minus cerebellum)).
Chain of Delta-type opioid receptor (P33533 whole entry): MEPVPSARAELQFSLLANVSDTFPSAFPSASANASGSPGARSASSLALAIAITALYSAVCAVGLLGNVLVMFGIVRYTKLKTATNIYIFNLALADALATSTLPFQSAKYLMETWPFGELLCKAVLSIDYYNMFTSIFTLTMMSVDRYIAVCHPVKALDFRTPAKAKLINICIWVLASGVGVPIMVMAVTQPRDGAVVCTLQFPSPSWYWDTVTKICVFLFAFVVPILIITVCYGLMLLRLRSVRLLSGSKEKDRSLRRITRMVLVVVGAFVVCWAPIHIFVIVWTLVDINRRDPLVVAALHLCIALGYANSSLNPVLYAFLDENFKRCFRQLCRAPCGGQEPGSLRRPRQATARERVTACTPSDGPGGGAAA
Format: tissue-based
Summary of the method: as §1, with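 “DAMGO” for “DADLE”, “µ” for “δ”, “DPDPE” for “DAMGO”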

`CC(C)CC(NC(=O)CNC(=O)[C@]1(c2ccccc2)CC1CN1CC[C@@]2(C)c3cc(O)ccc3CC1C2C)C(=O)NCCCCN` (some centres not stated) and `CC(C)CC(NC(=O)CNC(=O)[C@]1(c2ccccc2)CC1CN1CC[C@@]2(C)c3cc(O)ccc3CC1C2C)C(=O)NCCCN` (some centres not stated) are within 1.5-fold of each other in Ki: 10500 nM for the first, 10600 nM for the second.

First: CCC(=N)NCCCCNC(=O)C(CC(C)C)NC(=O)CNC(=O)[C@]1(c2ccccc2)CC1CN1CC[C@@]2(C)c3cc(O)ccc3CC1C2C (some centres not stated)
Second: CCCC(=N)NCCCCCNC(=O)C(CC(C)C)NC(=O)CNC(=O)[C@]1(c2ccccc2)CC1CN1CC[C@@]2(C)c3cc(O)ccc3CC1C2C (some centres not stated)
The Ki of the first is 1.9-fold higher: 9700 nM for the first, 5210 nM for the second. The second binds more tightly here.

`CC(C)CC(NC(=O)CNC(=O)[C@]1(c2ccccc2)CC1CN1CC[C@@]2(C)c3cc(O)ccc3CC1C2C)C(=O)NCCCCN=C(N)N` (some centres not stated) and `CCC(=N)NCCCCCCNC(=O)C(CC(C)C)NC(=O)[C@]1(c2ccccc2)CC1CN1CC[C@@]2(C)c3cc(O)ccc3CC1C2C` (some centres not stated) are within 1.5-fold of each other in Ki: 3500 nM for the first, 3550 nM for the second.

Organism: Cavia porcellus
Assay: Ratio of affinity towards delta to kappa opioid receptor

Going from `CC(C)CC(NC(=O)CNC(=O)[C@]1(c2ccccc2)CC1CN1CC[C@@]2(C)c3cc(O)ccc3CC1C2C)C(=O)NCCCCN` (some centres not stated) to `CC(C)CC(NC(=O)CNC(=O)[C@]1(c2ccccc2)CC1CN1CC[C@@]2(C)c3cc(O)ccc3CC1C2C)C(=O)NCCCN` (some centres not stated), the Selectivity ratio falls from 38.7 to 37.6.

Going from `CCC(=N)NCCCCNC(=O)C(CC(C)C)NC(=O)CNC(=O)[C@]1(c2ccccc2)CC1CN1CC[C@@]2(C)c3cc(O)ccc3CC1C2C` (some centres not stated) to `CCCC(=N)NCCCCCNC(=O)C(CC(C)C)NC(=O)CNC(=O)[C@]1(c2ccccc2)CC1CN1CC[C@@]2(C)c3cc(O)ccc3CC1C2C` (some centres not stated), the Selectivity ratio rises from 55.2 to 79.8.

Going from `CC(C)CC(NC(=O)CNC(=O)[C@]1(c2ccccc2)CC1CN1CC[C@@]2(C)c3cc(O)ccc3CC1C2C)C(=O)NCCCCN=C(N)N` (some centres not stated) to `CCC(=N)NCCCCCCNC(=O)C(CC(C)C)NC(=O)[C@]1(c2ccccc2)CC1CN1CC[C@@]2(C)c3cc(O)ccc3CC1C2C` (some centres not stated), the Selectivity ratio falls from 52.1 to 30.5.
